Experimental data taken from ChEMBL document CHEMBL1152296, “Fragment-based design of small molecule X-linked inhibitor of apoptosis protein inhibitors” (J Med Chem, 2008).
pIC50, pKd: −log10 of the molar value. Calls of active or inactive are those of the source. The rule behind the calls is not given here.

What was measured:
MDA-MB-231 [1] = assay: cells; details: Homo sapiens, MDA-MB-231, 48 h
[2] = Stability in human plasma by LC/MS/MS analysis; format: ADME, cell-free; details: read-out: Stability
In short: (§1)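 Incubation in human plasma at 37 °C for 15, 60 and 120 min. Quantitation by LC/MS/MS in MRM mode, with results expressed as percent remaining of initial concentration.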

MDA-MB-231 [3] = assay: Increase in caspase-3 activation in human MDA-MB-231 cells at 5 to 20 uM after 24 hrs by MSD assay; format: functional, cell-based
[4] = Apparent solubility after 1 day by nephelometry-based method; format: physicochemical
In short: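 DMSO stock at 10 mM prepared on day 1. Tested at 8 concentrations in triplicate. Assay run on day 1 and read on day 2.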

MDA-MB-231 [5] = assay: Sensitization of 130 ng/mL TRAIL-induced apoptosis in human MDA-MB-231 cells assessed as combination index at 13 uM after 24 hrs by ATPlite assay; format: functional
MDA-MB-231 [6] = assay: Sensitization of 120 ng/mL TRAIL-induced apoptosis in human MDA-MB-231 cells assessed as combination index at 12 uM after 24 hrs by ATPlite assay; format: functional
[7] = Metabolic stability in liver microsomes assessed as half life after 30 mins by LC/MS/MS analysis in presence of NADPH; format: ADME, Microsome
MDA-MB-231 [8] = assay: Sensitization of 50 ng/mL TRAIL-induced apoptosis in human MDA-MB-231 cells assessed as combination index at 5 uM after 24 hrs by ATPlite assay; format: functional
MDA-MB-231 [9] = assay: Sensitization of 90 ng/mL TRAIL-induced apoptosis in human MDA-MB-231 cells assessed as combination index at 9 uM after 24 hrs by ATPlite assay; format: functional
Plasma = assay: Stability in human plasma assessed as compound remaining by LC/MS/MS analysis; format: ADME, cell-free
In short: as §1

MEF [10] = assay: Inhibition of XIAP knockout MEF proliferation assessed as cell viability after 24 hrs by ATPlite assay relative to control; format: functional, cell-based; details: Mus musculus
MEF [11] = assay: Inhibition of wild type MEF proliferation assessed as cell viability at 5 to 45 uM after 24 hrs by ATPlite assay relative to control; format: cell-based; details: mouse
[12] = Metabolic stability in liver microsomes assessed as intrinsic clearance after 30 mins by LC/MS/MS analysis in presence of NADPH; format: ADME, Microsome; details: 0.5 h
[13] = Permeability by PAMPA method; format: ADME
MDA-MB-231 [14] = assay: Sensitization of 100 ng/mLTRAIL-induced apoptosis in human MDA-MB-231 cells assessed as combination index at 10 uM after 24 hrs by ATPlite assay; format: functional
[15] = target: E3 ubiquitin-protein ligase XIAP (Homo sapiens, UniProt P98170); assay: Binding affinity to histidine6-tagged human XIAP Bir3 domain expressed in Escherichia coli BL21(DE3)
In short: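 Binding to 15N-labelled Bir3 was measured by 2D [15N,1H]-HSQC NMR titration at 300 K. Samples held 0.1 mM protein in 100 mM potassium phosphate pH 7.0 with 5% DMSO and 7% D2O. At least six ligand concentrations were used. Kd came from a non-linear least-squares fit of fractional shift change (p) against ligand concentration.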

E3 ubiquitin-protein ligase XIAP, sequence (P98170 whole entry, the tested form may be a part): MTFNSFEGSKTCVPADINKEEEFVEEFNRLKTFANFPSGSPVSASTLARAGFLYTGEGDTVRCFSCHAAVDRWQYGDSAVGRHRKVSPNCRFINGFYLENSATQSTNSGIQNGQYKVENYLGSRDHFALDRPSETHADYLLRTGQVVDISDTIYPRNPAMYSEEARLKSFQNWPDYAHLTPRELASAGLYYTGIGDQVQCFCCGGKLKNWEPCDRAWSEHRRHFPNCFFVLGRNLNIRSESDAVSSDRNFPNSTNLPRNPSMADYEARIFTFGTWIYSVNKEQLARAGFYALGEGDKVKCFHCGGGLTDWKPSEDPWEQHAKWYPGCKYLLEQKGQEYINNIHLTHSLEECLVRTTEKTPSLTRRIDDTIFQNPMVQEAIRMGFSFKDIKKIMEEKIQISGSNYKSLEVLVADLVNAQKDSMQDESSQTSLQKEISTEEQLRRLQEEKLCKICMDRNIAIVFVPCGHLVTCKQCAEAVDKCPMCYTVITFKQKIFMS

SMILES: CC[C@H](C)[C@H](NC(=O)[C@@H]1CCCN1C(=O)[C@@H](NC(=O)[C@H](C)N)C(C)C)C(=O)O
- pIC50 (MDA-MB-231 [1]): < 4.30

SMILES: CN[C@@H](C)C(=O)Nc1ccc(Oc2ccc(OC)cc2)c(C(=O)NCc2csc(-c3cccs3)n2)c1
- half-life [2]: > 120 min
- Activity (MDA-MB-231 [3]): Active
- solubility kinetic at 24 h [4]: > 100 µg/mL
- Activity (MDA-MB-231 [5]): 0.32
- Activity (MDA-MB-231 [6]): 0.27
- half-life [7]: 14.5 min
- Activity (MDA-MB-231 [8]): 0.44
- Activity (MDA-MB-231 [9]): 0.4
- Stability (Plasma): 93.9%
- Activity (MEF [10]): Active
- Activity (MEF [11]): Toxic
- clearance [12]: 47.7 µL/min/mg
- permeability [13]: 27%
- Activity (MDA-MB-231 [14]): 0.41

SMILES: C[C@H](N)C(=O)Nc1ccc(Oc2ccccc2Cl)cc1
- pKd [15]: 3.70
